Measured values reported in ChEMBL document CHEMBL2176952, “Anticancer activity and cellular repression of c-MYC by the G-quadruplex-stabilizing 11-piperazinylquindoline is not dependent on direct targeting of the G-quadruplex in the c-MYC promoter” (J Med Chem, 2012).
Blank lines part the entries; values can stand above or below the molecule they belong to. Activity calls are given as the source filed them. The calls are words filed in the database; no cut-off is given here.

Columns and labels:
Nucleic Acid [1] = experiment: Thermal stability of c-MYC G-quadruplex DNA assessed as change in melting temperature at DNA:compound ratio 1:1 by spectropolarimeter analysis; assay type: nucleic-acid assay
Procedure, shortened: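 c-MYC G-quadruplex at 5 μM in 50 mM Tris-HCl pH 7.4, held 10 min at 25 °C, heated 10 min at 95 °C and air-cooled over ~30 min. Compound then added at 1 equivalent. Melting followed by CD spectropolarimetry; ΔTm = Tm with compound minus Tm of control.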

HCT-116 [2] = experiment: Cytotoxicity against human HCT116 cells after 96 hrs by MTS assay; assay type: functional, cell-based; details: HCT-116, 96 h
Procedure, shortened: (§1)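 MTS viability after 96 h exposure. HCT-116 grown in DMEM, Raji in RPMI-1640, each with 10% FBS and penicillin/streptomycin at 37 °C, 5% CO2, kept in exponential growth. Compound spanned a 5–6 log range in 0.5 log steps. IC50 from non-linear regression; biological triplicates.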

Raji = experiment: Cytotoxicity against human Raji cells after 96 hrs by MTS assay; assay type: functional, cell-based; procedure, shortened: as §1
CA46 = experiment: Cytotoxicity against human CA46 cells after 24 hrs by MTS assay; assay type: functional, cell-based; details: CA46, 24 h
Nucleic Acid [3] = experiment: Binding affinity to dGdC DNA at 2 uM after 48 hrs by competition dialysis method; assay type: nucleic-acid assay
Procedure, shortened: (§2)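 DNA at 75 μM in 50 mM Tris-HCl with 25 mM KCl. Duplexes annealed by heating to 95 °C then slow cooling at 1 °C/min. G-quadruplexes formed by 95 °C for 10 min with rapid air cooling, topology checked by CD. Dialysed 48 h in a cold room against BPES with 25 mM KCl and 2 μM compound. Bound compound measured by UV absorbance against a standard curve, expressed per binding site. Run in duplicate.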

Nucleic Acid [4] = experiment: Decrease of c-MYC G-quadruplex DNA-mediated c-MYC expression in exon1 in human CA46 cells at 19.4 uM at 6 hrs by exon-specific assay; assay type: cell-based
Nucleic Acid [5] = experiment: Binding affinity to HIF1alpha G-quadruplex DNA in human HCT116 cells assessed as change in HIF1alpha mRNA expression at 23 uM up to 48 hrs by RT-PCR analysis; assay type: cell-based; details: HCT-116
Nucleic Acid [6] = experiment: Binding affinity to c-MYC G-quadruplex DNA at 2 uM after 48 hrs by competition dialysis method; assay type: nucleic-acid assay; procedure, shortened: as §2
Nucleic Acid [7] = experiment: Binding affinity to hTERT G-quadruplex DNA in human HCT116 cells assessed as downregulation of hTERT mRNA expression at 23 uM by RT-PCR analysis; assay type: cell-based; details: HCT-116, TDE = time-dependent effect
HCT-116 [8] = experiment: Cytotoxicity against human HCT116 cells after 24 hrs by MTS assay; assay type: functional, cell-based; details: HCT-116, 24 h
Nucleic Acid [9] = experiment: Binding affinity to VEGFA G-quadruplex DNA in human HCT116 cells assessed as change in VEGFA mRNA expression at 23 uM up to 48 hrs by RT-PCR analysis; assay type: cell-based; details: HCT-116
Nucleic Acid [10] = experiment: Binding affinity to dAdT DNA at 2 uM after 48 hrs by competition dialysis method; assay type: nucleic-acid assay; procedure, shortened: as §2
Nucleic Acid [11] = experiment: Decrease of c-MYC G-quadruplex DNA-mediated c-MYC expression in exon1 in human CA46 cells at 19.4 uM at 48 hrs by exon-specific assay; assay type: cell-based
Nucleic Acid [12] = experiment: Decrease of c-MYC G-quadruplex DNA-mediated c-MYC expression in exon1 in human CA46 cells at 19.4 uM at 24 hrs by exon-specific assay; assay type: cell-based
Nucleic Acid [13] = experiment: Binding affinity to HIF1alpha G-quadruplex DNA in human HCT116 cells assessed as change in HIF1alpha mRNA expression at 31 uM up to 48 hrs by RT-PCR analysis; assay type: cell-based; details: HCT-116
Nucleic Acid [14] = experiment: Binding affinity to c-MYC G-quadruplex DNA in human HCT116 cells assessed as decrease in c-MYC mRNA expression at 23 uM from 6 to 48 hrs by RT-PCR analysis; assay type: cell-based; details: HCT-116
Nucleic Acid [15] = experiment: Binding affinity to PDGFRbeta G-quadruplex DNA in human HCT116 cells assessed as change in PDGFRbeta mRNA expression at 23 uM up to 48 hrs by RT-PCR analysis; assay type: cell-based; details: HCT-116
Nucleic Acid [16] = experiment: Binding affinity to c-MYC G-quadruplex DNA in human HCT116 cells assessed as decrease in c-MYC mRNA expression at 31 uM at 48 hrs by RT-PCR analysis; assay type: cell-based; details: HCT-116
Nucleic Acid [17] = experiment: Decrease of c-MYC G-quadruplex DNA-mediated c-MYC expression in exon1 in human CA46 cells at 2.8 uM at 24 hrs by exon-specific assay; assay type: cell-based
Nucleic Acid [18] = experiment: Binding affinity to hTERT G-quadruplex DNA in human HCT116 cells assessed as downregulation of hTERT mRNA expression at 31 uM at 24 hrs by RT-PCR analysis; assay type: cell-based; details: HCT-116
Nucleic Acid [19] = experiment: Binding affinity to PDGFRbeta G-quadruplex DNA in human HCT116 cells assessed as downregulation of PDGFRbeta mRNA expression at 31 uM at 24 hrs by RT-PCR analysis; assay type: cell-based; details: HCT-116
Nucleic Acid [20] = experiment: Binding affinity to hTERT G-quadruplex DNA in human HCT116 cells assessed as downregulation of hTERT mRNA expression at 31 uM at 48 hrs by RT-PCR analysis; assay type: cell-based; details: HCT-116
Nucleic Acid [21] = experiment: Binding affinity to c-MYC G-quadruplex DNA in human HCT116 cells assessed as decrease in c-MYC mRNA expression at 31 uM at 6 hrs by RT-PCR analysis; assay type: cell-based; details: HCT-116
Nucleic Acid [22] = experiment: Binding affinity to HIF1alpha G-quadruplex DNA at 2 uM after 48 hrs by competition dialysis method; assay type: nucleic-acid assay; procedure, shortened: as §2
Nucleic Acid [23] = experiment: Binding affinity to hTERT G-quadruplex DNA in human HCT116 cells assessed as downregulation of hTERT mRNA expression at 31 uM at 6 hrs by RT-PCR analysis; assay type: cell-based; details: HCT-116
Nucleic Acid [24] = experiment: Binding affinity to PDGFRbeta G-quadruplex DNA in human HCT116 cells assessed as downregulation of PDGFRbeta mRNA expression at 31 uM at 6 hrs by RT-PCR analysis; assay type: cell-based; details: HCT-116
Nucleic Acid [25] = experiment: Decrease of c-MYC G-quadruplex DNA-mediated c-MYC expression in exon1 in human CA46 cells at 2.8 uM at 48 hrs by exon-specific assay; assay type: cell-based
Nucleic Acid [26] = experiment: Binding affinity to hTERT G-quadruplex DNA at 2 uM after 48 hrs by competition dialysis method; assay type: nucleic-acid assay; procedure, shortened: as §2
Nucleic Acid [27] = experiment: Decrease of c-MYC G-quadruplex DNA-mediated c-MYC expression in exon1 in human CA46 cells at 2.8 uM at 6 hrs by exon-specific assay; assay type: cell-based
Nucleic Acid [28] = experiment: Binding affinity to PDGFRbeta G-quadruplex DNA in human HCT116 cells assessed as downregulation of PDGFRbeta mRNA expression at 31 uM at 48 hrs by RT-PCR analysis; assay type: cell-based; details: HCT-116
Nucleic Acid [29] = experiment: Binding affinity to PDGFRbeta G-quadruplex DNA at 2 uM after 48 hrs by competition dialysis method; assay type: nucleic-acid assay; procedure, shortened: as §2
HCT-116 [30] = experiment: Increase in VEGFA G-quadruplex DNA expression in human HCT116 cells by qPCR analysis; assay type: functional, cell-based

Compound: CN(C)CCCn1c2ccccc2c2nc3ccccc3c(N3CCN(CCN(C)C)CC3)c21
IC50 (CA46): 2.8 µM
Activity (Nucleic Acid [3]): Active
Activity (Nucleic Acid [16]): inactive
Activity (Nucleic Acid [17]): inactive
Activity (Nucleic Acid [18]): Active
Activity (Nucleic Acid [5]): inactive
Activity (Nucleic Acid [19]): Active
Activity (Nucleic Acid [20]): inactive
Activity (Nucleic Acid [21]): Active
Activity (Nucleic Acid [22]): Active
Activity (Nucleic Acid [23]): Active
ΔTm (Nucleic Acid [1]): 16.5 °C
Activity (Nucleic Acid [24]): Active
Activity (Nucleic Acid [25]): inactive
Activity (Nucleic Acid [26]): Active
IC50 (HCT-116 [8]): 31 µM
Activity (Nucleic Acid [27]): inactive
Activity (Nucleic Acid [10]): Active
Activity (Nucleic Acid [28]): inactive
Activity (Nucleic Acid [13]): inactive
IC50 (HCT-116 [2]): 3.4 µM
IC50 (Raji): 3.1 µM
Activity (Nucleic Acid [29]): Active
Activity (HCT-116 [30]): Active

Compound: CN(C)CCCn1c2ccccc2c2nc3ccccc3c(N3CCN(C)CC3)c21
ΔTm (Nucleic Acid [1]): 2.8 °C
IC50 (HCT-116 [2]): 2.98 µM
IC50 (Raji): 7.03 µM

Compound: c1ccc2c(-c3ccc(CCN4CCOCC4)cc3)c3[nH]c4ccccc4c3nc2c1
ΔTm (Nucleic Acid [1]): 1.9 °C
IC50 (HCT-116 [2]): > 100 µM
IC50 (Raji): > 100 µM

Compound: CN(C)CCN1CCN(c2c3cc(-c4ccc(F)c(F)c4)ccc3nc3c2[nH]c2ccccc23)CC1
ΔTm (Nucleic Acid [1]): 6.5 °C
IC50 (HCT-116 [2]): 3.7 µM
IC50 (Raji): 5.8 µM

Compound: CN(C)CCN1CCN(c2c3cc(-c4ccncc4)ccc3nc3c2[nH]c2ccccc23)CC1
ΔTm (Nucleic Acid [1]): 8.6 °C
IC50 (HCT-116 [2]): 20.9 µM
IC50 (Raji): 45 µM

Compound: CCN(CC)CCNc1c2ccccc2nc2c1[nH]c1ccccc12
IC50 (CA46): 10 µM
ΔTm (Nucleic Acid [1]): 5.2 °C
IC50 (HCT-116 [2]): 0.11 µM
IC50 (Raji): 0.7 µM

Compound: CN(C)CCN1CCN(c2c3cc(-c4ccc(CCN5CCOCC5)cc4)ccc3nc3c2[nH]c2ccccc23)CC1
ΔTm (Nucleic Acid [1]): 13.1 °C
IC50 (HCT-116 [2]): 3.8 µM
IC50 (Raji): 10.8 µM

The next lines start with results.

ΔTm (Nucleic Acid [1]): 11.4 °C
Compound: CN(C)CCCN1CCN(c2c3ccccc3nc3c2[nH]c2ccccc23)CC1
IC50 (HCT-116 [2]): 0.9 µM
IC50 (Raji): 11.8 µM

Activity (Nucleic Acid [3]): Active
Activity (Nucleic Acid [6]): Active
ΔTm (Nucleic Acid [1]): 6.7 °C
Activity (Nucleic Acid [10]): Active
Compound: CN(C)CCN1CCN(c2c3ccccc3nc3c2[nH]c2ccccc23)CC1
IC50 (CA46): 19.4 µM
Activity (Nucleic Acid [4]): inactive
Activity (Nucleic Acid [5]): inactive
Activity (Nucleic Acid [7]): tde
IC50 (HCT-116 [8]): 23 µM
Activity (Nucleic Acid [9]): Active
Activity (Nucleic Acid [11]): inactive
Activity (Nucleic Acid [12]): inactive
Activity (Nucleic Acid [13]): inactive
IC50 (HCT-116 [2]): 0.97 µM
IC50 (Raji): 2.33 µM
Activity (Nucleic Acid [14]): Active
Activity (Nucleic Acid [15]): Active

ΔTm (Nucleic Acid [1]): 6.3 °C
Compound: COCCCN1CCN(c2c3ccccc3nc3c2[nH]c2ccccc23)CC1
IC50 (HCT-116 [2]): 6.3 µM
IC50 (Raji): 21.3 µM

ΔTm (Nucleic Acid [1]): 6.7 °C
Compound: c1ccc2c(N3CCNCC3)c3[nH]c4ccccc4c3nc2c1
IC50 (HCT-116 [2]): 4.3 µM
IC50 (Raji): 33.9 µM

ΔTm (Nucleic Acid [1]): 5.9 °C
Compound: c1ccc2c(N3CCN(CCN4CCOCC4)CC3)c3[nH]c4ccccc4c3nc2c1
IC50 (HCT-116 [2]): 9.1 µM
IC50 (Raji): 52.9 µM

ΔTm (Nucleic Acid [1]): 8.8 °C
Compound: c1ccc2c(N3CCN(CCN4CCCCC4)CC3)c3[nH]c4ccccc4c3nc2c1
IC50 (HCT-116 [2]): 0.5 µM
IC50 (Raji): 56.1 µM

ΔTm (Nucleic Acid [1]): 10.3 °C
Compound: CCN(CC)CCN1CCN(c2c3ccccc3nc3c2[nH]c2ccccc23)CC1
IC50 (HCT-116 [2]): 3.4 µM
IC50 (Raji): 26 µM

ΔTm (Nucleic Acid [1]): 3 °C
Compound: CN1CCN(c2c3ccccc3nc3c2[nH]c2ccccc23)CC1
IC50 (HCT-116 [2]): 3.5 µM
IC50 (Raji): 5.44 µM

ΔTm (Nucleic Acid [1]): 1.3 °C
Compound: OCCCN1CCN(c2c3ccccc3nc3c2[nH]c2ccccc23)CC1
IC50 (HCT-116 [2]): 2.4 µM
IC50 (Raji): > 100 µM
